Laboratory results: the EternaBench riboswitch data

Tested on: MS2 coat protein
Assay: apparent Kd, MS2 coat protein; higher = weaker binding; RNA-MaP array; FMN 200 µM where present
Procedure, shortened: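 Designs on Illumina sequencing-chip clusters, transcribed by stalled E. coli RNA polymerase, were exposed to SNAP-549-labelled MS2 coat protein in doubling steps from 0.7 or 1.5 nM up to 3 µM, without and then with constant ligand. The buffer held 100 mM Tris-HCl pH 7.5, 80 mM KCl, 4 mM MgCl2, BSA, DTT, yeast tRNA and Tween-20. Apparent Kd values are medians of filtered per-cluster binding-curve fits to green signal normalised to red-channel RNA signal and control-cluster median Fmax.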

[1] = designed as: OFF switch for flavin mononucleotide, no ligand
[2] = ligand present: flavin mononucleotide, designed as: OFF switch for flavin mononucleotide
[3] = designed as: ON switch for flavin mononucleotide, no ligand
[4] = ligand present: flavin mononucleotide, designed as: ON switch for flavin mononucleotide

Sequence	apparent Kd [1] [nM]	apparent Kd [2] [nM]	apparent Kd [3] [nM]	apparent Kd [4] [nM]
CAAUUUAUAACAGGAUAUAUAAUACAAUGAUUAAUAGAAGGGUUUAAUACAUGAGGAUCACCCAUGUCAUGUGUCAUAAUUACC	40.1	32	–	–
GUCGUGUGAGGAUAUGAUUUUUAGGCGGGAUUGCGACUGCUUCAGAAGGCACAUGAGGAUCACCCAUGUAUGAA	11.3	38.8	–	–
AAAAAACAUGAGGAUCACCCAUGUGAGGAUAUGCUAAAAAAAAAAAAAAAAAAAAAAUGCAGAAGGUACAAAAA	75.9	72.8	–	–
AUACCACGAGGAUAUCGUCUAUUUCACAUGAGGAUCACCCAUGUUAUCUUUGUUUCGUUUCGAGAAGGCGUGUUUU	33.1	23.2	–	–
UUAUUUAUGCAAGGAUAUCAAUUAUAUUGACGUCCUACAUGAGGAUCACCCAUGUUUAGUUUUUUUGAGAAGGUGCAUUGUCUG	–	–	64.8	59.7
UUGCAGUCGUCAGGAUAUAGUAUUACGGCCAUUUAUUUUUUCAUACAUGAGGAUCACCCAUGUCGCUAGAAGGGAUUAUCGAUU	49.1	45.4	–	–
GGACGUCACAUUAACAUGAGGAUCACCCAUGUCAAAAGACAUGAGGAUAUGGAUGCGAAACGCAUCCAGAAGGCAUGGACGUCC	–	–	629	41.1
UGUGCGUUGAUCUUCGAUCGGUGUACAUGAGGAUCACCCAUGUAGGAUAUUCAAAGACGCAGAUAGGAGAAGGACAUCGGAUUU	18.8	17	–	–
UACGUACAGAAGUACUCCGGGUCCAGAAGGGACAUGAGGAUCACCCAUGUACCGUUGAUUGCUUGUCAGGAUAUGGACCCGGCC	7.29	28.5	–	–
GAAGGGCCUCGAGGAUAUCGCUGCGGUCGUUUGACAUGAGGAUCACCCAUGUGAGAAGGCGAGGCUACUAACCAUGCCCGUUAU	31.3	148	–	–
CCGGUGUCAGGAUAUACGCCAACCACUGAAAAGGUAUGGGCGUAGAAGGGACAUGAGGAUCACCCAUGUCAGUC	22.8	36.3	–	–
ACAAGAUCAGGAUAUACAUGAGGAUCACCCAUGUAUAUAAAAAAAGGGCUUUCUACAUGUAGAAGGGAUCUUGU	29.9	37	–	–
CCCUCACAUGAGGAUCACCCAUGUCAGGAUAUUCGACGGUAAAUUGGCCGUCUUAAAGGAAGAAGGGACGUAAC	12.5	17.9	–	–
AUCAGCUCGUCAGGAUAUACGUCACUGCGUCAGCAGUGUGGAAAGAUCACAUGAGGAUCACCCAUGUAGAAGGGACGAGCUGAU	36.2	279	–	–
GCCGAAUGAACAUGAGGAUCACCCAUGUACAGGAAACUGAAUGAGGAUAUCCAUAGCAAAGCUAUGGAGAAGGCAUGGGUCGGC	–	–	465	99.7
UGGUACUAGGGAGGAUAUGGGAAGAUACAUGAGGAUCACCCAUGUUUAAGAAUGCCGAGAGGCAACUAGAAGGCCCAAGUACCU	–	–	425	18.6
GGGUGCAUCGGAGGAUAUCAUGUAAAUACAUGAGGAUCACCCAUGUCGAUGGAGACAUCGGAGAUUGAGAAGGCCGAUGUACCG	–	–	172	8.99
AGAAACUACGAGAAGGACAUGUGGUCCUUCAGUUACAUGAGGAUCACCCAUGUAGGAUAUCGUAGUUUCAGGAUCGUGAGAUCU	32.5	13	–	–
CGAGUCAUAGCUCCUUAGCCAGCCAGAAGGGUCUACAUGAGGAUCACCCAUGUGGUCUCGAAGGGACAGGAUAUGGAGGGCGUA	5.39	7.36	–	–
GUACUGUAGUGAGGAUAUACGAGUACGAUAGUACGGCGAUCCAAUUAUACAUGAGGAUCACCCAUGUAGAAGGCACUUCAGUAC	9.93	41.1	–	–
